Sampled rows, rich in hits. Any-hit rate of the full collection: about 0.84%.
DDE Tn6 FP inh – DD(E)-Tn6 binding inhibition, primary FP screen; P02675; Fibrin DD(E) TRITC-Tn6 fluorescence polarization displacement; inhibition, % at 8.3 µM; actives 0.21% (n = 370,000); AID 720509;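 active means inhibition above a per-campaign cutoff: mean of compounds within control limits plus 3 SD, cut at about 15% in these data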;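 further: 0% = median of all compound wells on the plate and 100% = blocking peptide control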
Target sequence (P02675 whole entry, looked up): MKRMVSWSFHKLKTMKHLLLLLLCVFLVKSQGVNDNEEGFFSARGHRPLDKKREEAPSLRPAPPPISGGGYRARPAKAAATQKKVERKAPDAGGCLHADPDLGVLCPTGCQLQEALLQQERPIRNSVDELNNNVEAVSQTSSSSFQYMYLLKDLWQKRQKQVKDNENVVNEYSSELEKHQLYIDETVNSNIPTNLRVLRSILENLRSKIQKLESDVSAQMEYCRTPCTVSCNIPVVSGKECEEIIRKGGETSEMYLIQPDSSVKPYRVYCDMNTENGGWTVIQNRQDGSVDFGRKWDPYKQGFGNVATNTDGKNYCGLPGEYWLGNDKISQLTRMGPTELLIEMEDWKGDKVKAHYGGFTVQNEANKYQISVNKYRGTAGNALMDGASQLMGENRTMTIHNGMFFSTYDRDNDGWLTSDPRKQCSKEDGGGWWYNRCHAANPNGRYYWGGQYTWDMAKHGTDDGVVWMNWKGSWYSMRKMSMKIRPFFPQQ
SKN-1 block – C. elegans SKN-1 inhibition | inhibition, % at 21.8 µM | actives 0.49% (n = 360,000) | C. elegans VP596 Pgst-4::GFP/RFP ratio, acrylamide-induced, 24 h;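 active means interference check ratio from 0.5 to 1.5 plus GFP to RFP signal ratio inhibition reaching or exceeding a fixed threshold, cut at about 30% in these data, passing the limit was not always enough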
Tn7 DDE FP – inhibitors of Tn7 peptide binding to human fibrin DD(E); inhibition, % at 8.3 µM; FP displacement of FITC-Tn7 peptide from fibrin DD(E); 0% = median of compound wells per plate; P02675; actives 0.13% (n = 370,000);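 active means inhibition above the mean of compounds falling within the control limits plus 3 SD of them, cut at about 14% in these data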;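 further: 0% = plate median of compound wells and 100% = 10 µM Aha-Tn7 peptide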
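Assay system: Human clot-derived fibrin DD(E) complex | Buffer or medium: Tris/NaCl/CaCl2 buffer, pH 7.8 | Repeats: One replicate per compound | Benchmarks: Aha-Tn7 high control | Measure: % inhibition scaled between sample-field median and high-control FP | Schedule: 10 min plus 3 h, room temperature | Signal: Fluorescence polarization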
MT1-MMP act inh – blocks activation of human MT1-MMP; actives 0.061% (n = 360,000); GFP/RFP ratio change, % at 20 µM; HT1080 RFP-PRO-GFP cells, GFP/RFP ratio fluorescence, overnight; percent of plate control window, DMSO zero; AID 651647;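 active means GFP/RFP ratio change of at least 30% with cell ATP level not reduced by more than half and red fluorescence within 50% of control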
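Compound: 20 µM single dose, 1% DMSO / System: HT1080 RFP-PRO-GFP cells / Controls: DMSO and RFP-L50D-GFP cell wells / Read-out basis: GFP/RFP fluorescence ratio / Schedule: overnight compound exposure at 37 °C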
* = called active by the depositor; nt = no result given.

SMILES | DDE Tn6 FP inh | SKN-1 block | Tn7 DDE FP | MT1-MMP act inh
COc1cccc(COc2cc3ccccc3nc2C)c1 | 4 | 45* | 1 | 1
Cc1ccc(NC(=O)C(c2ccccc2)N2CCN(CC(=O)N3CCOCC3)CC2)cc1 (stereo not given) | -6 | 1 | -1 | 1
COc1ccc(CN2CCNC(=O)C2CC(=O)N(C)CCC2CCOCC2)c(OC)c1 (stereo not given) | -1 | 8 | -1 | -1
CCOc1ccc(OCC)c(NC(=O)CSCC(=O)O)c1 | 2 | 36* | 0 | 1
O=C(Nc1ccc(Cl)cc1)NC1CCCCC1 | 4 | 8 | -3 | 3
O=C(Nc1nc(-c2ccc(Cl)s2)cs1)c1cccs1 | 4 | 48* | 0 | -41
NC(=O)C(c1ccccc1)(c1ccccc1)[C@@H]1CCN(CCc2ccc3c(c2)CCO3)C1 | -4 | nt | 4 | nt
COc1ccc(CC(=O)NCc2ccc3c(c2)cc(C)n3C)cc1OC | 0 | 30 | 6 | 29
O=C(Nc1ccccc1F)C1CCCC1 | 6 | 41* | -6 | 4
N/C(=N\OC(=O)c1ccccc1Cl)c1ccccc1 | 0 | 61* | 4 | -1
Cc1cc(NC(=O)c2ccco2)ccc1-n1cnnn1 | 1 | 61* | -14 | 3
O=c1c(-c2ccc(Br)cc2)coc2c(CN3CCCCC3)c(O)ccc12 | 1 | 2 | 0 | -3
O=c1c2ccccc2ccc2ccccc12 | 3 | 35* | 10 | -3
CCCC[C@@H](CNC)NC[C@H](Cc1ccc(O)cc1)NCCc1ccc(OCC)cc1 | 6 | -12 | 4 | 8
O=c1c2ccccc2sc2ccc(Cl)cc12 | 3 | 32 | 4 | 7
COC(=O)/C=C1\S/C(=N\N=C\CC(=O)OC)NC1=O | 11 | 37* | 8 | -1
COCCCn1c(SCC(=O)NC(C)C)nnc1-c1ccccc1 | -9 | 36* | 0 | -2
CC(C)NC(=O)Nc1ccc2c(c1)C(=O)N([C@H](C)CO)C[C@H](C)[C@@H](CN(C)C(=O)Nc1ccc3c(c1)OCO3)O2 | -2 | 6 | -4 | 3
O=[N+]([O-])c1ccc(CN2CCN(c3ccccc3)CC2)o1 | 1 | -20 | 10 | 2
CCOC(=O)CCCNC(=O)OC1CC2CC1[C@H]1CCCCN1[C@H]2Cc1ccccc1 (stereo not given in full) | -5 | nt | 2 | nt
CCCCCNC(=O)c1ccccc1SC | 5 | 35* | 0 | -3
CC(Oc1ccccc1Cl)C(=O)Nc1ccc(S(=O)(=O)N2CCN(C)CC2)cc1 (stereo not given) | 4 | -1 | 4 | 2
NC(=O)c1ccc(NC(=O)COC(=O)CC2CC3CCC2C3)cc1 (stereo not given) | -2 | -9 | -6 | 3
Cc1c(CCOC(=O)C23CC4(C)CC(C)(CC(C)(C4)C2)C3)sc[n+]1CC(=O)c1ccccc1 | 4 | 38* | -2 | -11
CC1CCCCC1N1CN=C(Nc2nc3ccccc3s2)NC1 (stereo not given) | 6 | 56* | 3 | 7
SMILES | DDE Tn6 FP inh | SKN-1 block | Tn7 DDE FP | MT1-MMP act inh
COCCCNC(=S)NNC(=O)c1ccccc1Br | -5 | 6 | 6 | -6
CC(C)c1ccc(-c2nc3ccccc3s2)cc1 | 4 | 46* | 3 | -5
CCN(CC)CCC(c1cc(OC)c(OC)c(OC)c1)c1c(OC)cc(OC)c2c(C)cc(=O)oc12 (stereo not given) | 3 | 40* | -3 | -2
Cc1c(-c2csc(N)n2)c2ccccc2n1C | -3 | 37* | 1 | 3
Cc1cccc(NC(=O)c2c([N+](=O)[O-])cnn2C)c1 | -7 | 10 | 2 | -2
Cc1ccc(-n2c(SCC(=O)Nc3ccccc3-c3ccccc3)nnc2-c2ccccc2)cc1 | -8 | nt | 2 | nt
CCOC(=O)c1c(S(=O)(=O)N(C)C2CCCCC2)c(C)n(C)c1C | 0 | 15 | 3 | 0
COc1ccc(C(=O)/C=C/c2ccc(OC)c(CN3CCOCC3)c2)cc1 | 4 | 61* | -1 | -2
Cc1ccccc1-c1nnc(-c2cccc3ccccc23)o1 | -4 | 18 | 1 | -5
Clc1ccc(-c2cc(-c3nnc4sc(Cc5cccs5)nn34)[nH]n2)cc1 | -7 | nt | -9 | nt
[O-][n+]1c2ccccc2[n+]([O-])c2cc(O)ccc21 | 16* | 28 | -5 | 27
COc1ccccc1NS(=O)(=O)c1ccc(OC)c(OC)c1 | -4 | -13 | -6 | -4
CCOC(=O)C1(C)CCN1C(=O)c1cc(F)ccc1C (stereo not given) | -6 | -2 | -3 | -2
O=C(NCc1ccco1)c1sc2cc(F)ccc2c1Cl | 10 | 37* | 4 | -4
Cc1cc(N2CCCC2)ccc1/C=C1\NC(=S)N(C)C1=O | -7 | 43* | -11 | -93
COc1ccc(/C=N/NC(=O)Cc2csc(Nc3cccc(C(F)(F)F)c3)n2)cc1C | -12 | 37* | 4 | 1
Cc1nnc(-c2cccc(Br)c2)c2cn(-c3ccccc3)nc12 | -6 | 65 | -7 | -37
CCc1sc(N(C(=O)Cc2ccccc2)c2ccccc2F)nc1-c1ccc(C)cc1 | -4 | 4 | -3 | -8
O=C(O)COc1ccc(-c2nccc(-c3ccccn3)n2)cc1 | 5 | -4 | -3 | 6
CCOc1cc(NC(=O)c2ccco2)c(OCC)cc1NC(=O)CCc1ccccc1OC | -1 | 39* | 10 | 2
OC(c1ccc(F)cc1)c1nc(-c2ccncc2)cs1 (stereo not given) | -1 | -12 | -5 | 7
Brc1ccc(-c2cnc(-c3cccs3)o2)cc1 | 3 | 89* | -5 | -3
COc1ccc(N=Nc2ccc3ccccc3c2)c(O)c1 | 8 | 33* | -1 | 7
COc1ccc(S(=O)(=O)n2ccc(-c3ccc(OCCN(C)c4ccccn4)cc3)n2)cc1 | 2 | 45* | 0 | 0
O=C(COC(=O)COc1ccc(Br)cc1)NC1CCS(=O)(=O)C1 (stereo not given) | 0 | 18 | 2 | 2
SMILES | DDE Tn6 FP inh | SKN-1 block | Tn7 DDE FP | MT1-MMP act inh
Cc1ccc(NC(=S)NCC23C=CC(O2)C2C(=O)N(c4ccc(C)cc4)C(=O)C23)cc1 (stereo not given) | 2 | 10 | -2 | 0
N#Cc1ccc(-c2cccnc2)nc1SCC(=O)Nc1sc2c(c1C#N)CCC2 | nt | 39* | nt | -71
CCOC(=O)c1c(C)[nH]c(C(=O)COC(=O)c2oc3ccc(OC)cc3c2C)c1C | -13 | 37* | 3 | 4
COc1ccc(C(=O)NCN2CCN(c3ccccc3)CC2)cc1OC | -2 | 1 | -3 | 2
COc1ccc(-n2nnnc2C(c2ccccc2)N2CCN(C/C=C/c3ccccc3)CC2)cc1 (stereo not given) | -5 | 14 | -6 | nt
COc1ccc(-c2[nH]ncc2/C=C(/C#N)C(=O)NC2CCCCC2)cc1 | 0 | -16 | 9 | -14
